Experimental data reported in ChEMBL document CHEMBL5344414, “Maleimide constrained BAD BH3 domain peptides as BCL-xL Inhibitors: A versatile approach to rapidly identify sites compatible with peptide constraining” (Bioorg Med Chem Lett, 2023).
Activity calls are given as the source filed them. The rule behind the calls is not given here. Where a SMILES comes first, the peptide text is derived from it.

Experiments:
BCL2L1/BAD = BCL2L1/BAD (Homo sapiens, UniProt Q07817); experiment: Inhibition of BAD/His-SUMO tagged BCL-XL (1 to 209 residues; missing 27 to 82 residues) (unknown origin) overexpressed in Escherichia coli BL21 protein-protein interaction by fluorescence anisotropy competition assay
BCL2L1/BAD, sequence (Q92934 whole entry, the tested form may be a part): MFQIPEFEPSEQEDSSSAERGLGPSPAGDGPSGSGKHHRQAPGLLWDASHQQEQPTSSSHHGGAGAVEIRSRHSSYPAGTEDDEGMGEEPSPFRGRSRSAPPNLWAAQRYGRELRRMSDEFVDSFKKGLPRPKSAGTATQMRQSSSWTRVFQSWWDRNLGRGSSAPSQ
BCL2L1/BAD, sequence (Q07817 whole entry, the tested form may be a part): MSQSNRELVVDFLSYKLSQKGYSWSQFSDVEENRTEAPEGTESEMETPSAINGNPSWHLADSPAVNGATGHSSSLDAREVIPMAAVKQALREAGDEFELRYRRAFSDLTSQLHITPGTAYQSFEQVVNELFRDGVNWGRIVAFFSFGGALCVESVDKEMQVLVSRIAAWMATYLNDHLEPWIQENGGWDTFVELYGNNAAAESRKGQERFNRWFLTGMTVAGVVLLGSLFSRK
Procedure, shortened: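 Final conditions: 200 nM BCL-xL, 50 nM tracer, 20 mM Tris, 150 mM NaCl, pH 7.6, 20 °C, with peptide titrated. Tracer Kd for BCL-xL was determined beforehand by direct titration (6 nM-125 μM protein).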

[1] = target: Induced myeloid leukemia cell differentiation protein Mcl-1/BH3-interacting domain death agonist (Homo sapiens) (UniProt Q07820+P55957); experiment: Inhibition of BID/MCL-1 interaction (unknown origin) by fluorescence anisotropy competition assay; assay type: protein assay
Induced myeloid leukemia cell differentiation protein Mcl-1/BH3-interacting domain death agonist (Homo sapiens), sequence (P55957 whole entry, looked up, the tested form may be a part): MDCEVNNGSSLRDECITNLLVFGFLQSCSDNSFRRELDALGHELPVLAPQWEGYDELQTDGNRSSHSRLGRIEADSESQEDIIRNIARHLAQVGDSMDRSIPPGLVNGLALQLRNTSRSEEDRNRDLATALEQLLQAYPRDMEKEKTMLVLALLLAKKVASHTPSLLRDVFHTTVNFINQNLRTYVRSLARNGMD
Induced myeloid leukemia cell differentiation protein Mcl-1/BH3-interacting domain death agonist (Homo sapiens), sequence (Q07820 whole entry, looked up, the tested form may be a part): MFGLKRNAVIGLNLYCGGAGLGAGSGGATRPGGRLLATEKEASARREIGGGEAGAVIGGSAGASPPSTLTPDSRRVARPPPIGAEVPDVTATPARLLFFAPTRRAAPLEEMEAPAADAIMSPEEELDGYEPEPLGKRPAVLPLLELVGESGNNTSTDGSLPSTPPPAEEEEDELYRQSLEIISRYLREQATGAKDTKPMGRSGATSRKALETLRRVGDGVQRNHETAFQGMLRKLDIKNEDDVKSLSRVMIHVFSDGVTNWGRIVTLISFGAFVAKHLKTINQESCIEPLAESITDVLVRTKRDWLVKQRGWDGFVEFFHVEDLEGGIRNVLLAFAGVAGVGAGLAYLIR

Row | IC50 (BCL2L1/BAD) [µM] | SMILES | inhibition [1]
1 | 2.4 | CSCC[C@@H]1NC(=O)[C@@H](NC(=O)[C@H](CCCNC(=N)N)NC(=O)[C@H](CC(C)C)NC(=O)[C@H](CCC(=O)O)NC(=O)[C@H](CCCNC(=N)N)NC(=O)CNC(=O)[C@H](Cc2ccc(O)cc2)NC(=O)[C@H](CCCNC(=N)N)NC(C)=O)CS2=S(C[C@@H](C(=O)N[C@@H](Cc3ccccc3)C(=O)N[C@H](C(=O)N[C@@H](CC(=O)O)C(=O)N[C@@H](CO)C(=O)N[C@@H](Cc3ccccc3)C(=O)N[C@@H](CCCCN)C(=O)N[C@@H](CCCCN)C(N)=O)C(C)C)NC(=O)[C@H](CC(=O)O)NC(=O)[C@H](CO)NC1=O)C(=O)NC2=O (stereo partly specified) | inactive
2 | 6.9 | CSCC[C@H](NC(=O)[C@H](CS)NC(=O)[C@H](CCCNC(=N)N)NC(=O)[C@H](CC(C)C)NC(=O)[C@H](CCC(=O)O)NC(=O)[C@H](CCCNC(=N)N)NC(=O)CNC(=O)[C@H](Cc1ccc(O)cc1)NC(=O)[C@H](CCCNC(=N)N)NC(C)=O)C(=O)N[C@@H](CO)C(=O)N[C@@H](CC(=O)O)C(=O)N[C@@H](CS)C(=O)N[C@@H](Cc1ccccc1)C(=O)N[C@H](C(=O)N[C@@H](CC(=O)O)C(=O)N[C@@H](CO)C(=O)N[C@@H](Cc1ccccc1)C(=O)N[C@@H](CCCCN)C(=O)N[C@@H](CCCCN)C(N)=O)C(C)C (Ac-RYGRELRCMSDCFVDSFKK-NH2) | inactive
3 | 3.6 | CSCC[C@H](NC(=O)[C@H](CCCNC(=N)N)NC(=O)[C@H](CCCNC(=N)N)NC(=O)[C@H](CC(C)C)NC(=O)[C@H](CCC(=O)O)NC(=O)[C@H](CCCNC(=N)N)NC(=O)CNC(=O)[C@H](Cc1ccc(O)cc1)NC(=O)[C@H](CCCNC(=N)N)NC(C)=O)C(=O)N[C@@H](CO)C(=O)N[C@@H](CC(=O)O)C(=O)N[C@@H](CCC(=O)O)C(=O)N[C@@H](Cc1ccccc1)C(=O)N[C@H](C(=O)N[C@@H](CC(=O)O)C(=O)N[C@@H](CO)C(=O)N[C@@H](Cc1ccccc1)C(=O)N[C@@H](CCCCN)C(=O)N[C@@H](CCCCN)C(N)=O)C(C)C (Ac-RYGRELRRMSDEFVDSFKK-NH2) | inactive
